Calls of active or inactive are those of the source. The calls are words filed in the database; no cut-off is given here.
Key:
Mus musculus [1] = species: Mus musculus; test: Antipsoriatic activity in K14-VEGF transgenic mouse model of psoriasis assessed as decrease in CD54 expression in psoriatic lesion at 0.05% applied tropically over lesion for continuous 29 days by immunohistochemical analysis relative to vehicle control; type: functional; set-up: scale not given: the % may be the effect or the level left
Summary of the method: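 K14-VEGF mice were treated topically with 0.05% cream or vehicle for 29 days, n=3 per group. Ear skin was paraffin-embedded, cut into 4-µm sections and immunostained. Staining was quantified in 5 random fields, reported as mean ± SD.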

[2] = molecular target: T1, Receptor-type tyrosine-protein kinase FLT3 (Homo sapiens, UniProt P36888); test: Inhibition of recombinant human N-terminal GST-tagged FLT3 (564 to end residues) expressed by baculovirus in Sf21 insect cells measured after 10 mins in presence of [gamma-33P]ATP by scintillation counter method
T1 sequence (P36888 whole entry): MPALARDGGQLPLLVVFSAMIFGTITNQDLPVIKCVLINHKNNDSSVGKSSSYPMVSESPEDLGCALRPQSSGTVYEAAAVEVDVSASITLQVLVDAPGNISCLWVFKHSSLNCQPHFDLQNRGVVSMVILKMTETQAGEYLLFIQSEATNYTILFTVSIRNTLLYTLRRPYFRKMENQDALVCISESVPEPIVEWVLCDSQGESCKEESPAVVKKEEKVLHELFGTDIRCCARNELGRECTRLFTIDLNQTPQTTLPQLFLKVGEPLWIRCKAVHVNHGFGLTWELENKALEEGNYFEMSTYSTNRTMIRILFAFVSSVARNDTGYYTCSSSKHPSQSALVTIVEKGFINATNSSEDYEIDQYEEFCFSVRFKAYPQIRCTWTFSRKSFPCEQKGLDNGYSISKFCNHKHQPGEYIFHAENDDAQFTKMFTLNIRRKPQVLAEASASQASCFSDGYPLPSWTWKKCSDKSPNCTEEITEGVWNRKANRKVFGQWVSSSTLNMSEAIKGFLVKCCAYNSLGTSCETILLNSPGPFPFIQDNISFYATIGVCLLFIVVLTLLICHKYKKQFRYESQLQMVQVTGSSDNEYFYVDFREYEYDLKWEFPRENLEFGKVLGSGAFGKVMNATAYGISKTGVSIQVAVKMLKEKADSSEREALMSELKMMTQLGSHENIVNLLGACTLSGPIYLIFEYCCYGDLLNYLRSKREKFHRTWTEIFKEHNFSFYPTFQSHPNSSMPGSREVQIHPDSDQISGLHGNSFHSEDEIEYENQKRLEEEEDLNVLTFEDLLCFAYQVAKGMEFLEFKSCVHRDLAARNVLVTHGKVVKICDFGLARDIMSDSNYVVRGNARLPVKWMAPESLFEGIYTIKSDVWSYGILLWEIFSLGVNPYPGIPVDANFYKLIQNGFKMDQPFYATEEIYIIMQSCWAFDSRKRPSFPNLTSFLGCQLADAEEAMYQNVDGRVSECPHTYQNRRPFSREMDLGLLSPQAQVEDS

Mus musculus [3] = species: Mus musculus; test: Antipsoriatic activity in K14-VEGF transgenic mouse model of psoriasis assessed as reduction in epidermal thickness at 0.05% applied tropically over lesion for continuous 29 days by H and E staining method relative to vehicle control; type: functional, organism-based
Summary of the method: (§1)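 Homozygous K14-VEGF mice, 3–4 months old, with moderate to serious psoriasis; n=3 per group. Cream with 0.05% compound or vehicle cream smeared on lesions. Head and neck tissue sections taken after 29 days of treatment and HE-stained. Baker pathological score from 5 random fields, given as mean and SD. Epidermal thickness from 8 random fields, given as mean ± SEM.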

Mus musculus [4] = species: Mus musculus; test: Antipsoriatic activity in K14-VEGF transgenic mouse model of psoriasis assessed as lower right quadrant DC cells expressing FLT3 and CD11c in psoriatic plaque lesion at 0.05% applied tropically over lesion for continuous 29 days by flow cytometric analysis (reference value: 8.88%); type: functional
Mus musculus [5] = species: Mus musculus; test: Antipsoriatic activity in K14-VEGF transgenic mouse model of psoriasis assessed as decrease in DC cells expressing FLT3 and CD11c in psoriatic lesion at 0.05% applied tropically over lesion for continuous 29 days by flow cytometric analysis relative to control; type: functional
Mus musculus [6] = species: Mus musculus; test: Antipsoriatic activity in K14-VEGF transgenic mouse model of psoriasis assessed as lower left quadrant FLT3+/CD11c+/MHC-II+ mDC cells in psoriatic plaque lesion at 0.05% applied tropically over lesion for continuous 29 days by flow cytometric analysis (reference value: 1.09%)
Mus musculus [7] = species: Mus musculus; test: Antipsoriatic activity in K14-VEGF transgenic mouse model of psoriasis assessed as reduction in focal parakeratinosis at 0.05% applied tropically over lesion for continuous 29 days by H and E staining method relative to vehicle control; type: functional, organism-based; summary of the method: as §1

`CC(C)(C)c1cc(NC(=O)Nc2ccc(Oc3ncnc4[nH]ncc34)c(F)c2)no1` was tested, and the Activity (Mus musculus [1]) was 87%, the IC50 [2] was 5 nM and the Activity (Mus musculus [3]) was “Active”. For the same compound, the Activity (Mus musculus [4]) was 2.1%, the “inhibition (INH)” value (Mus musculus [5]) was 69.6% and the Activity (Mus musculus [6]) was 1.54%. The Activity (Mus musculus [7]) was “Active”.
